Assay results taken from paper PMC6925336 (European journal of pharmaceutical sciences : official …, 2019).
“And” between values parts separate entries of the source, which are not always exact repeats. Equal values may be shown once.

How the values were obtained:
[1] = Plasma pharmacokinetic study, 10 mg/kg SQ, population model; type: in vivo, CD-1 nude mice bearing G3MB; details: for AUC: Model-derived AUCplasma, total plasma
In short: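 Nine female CD-1 nude mice carrying orthotopic mouse G3MB cells (enrolled at ~1×10^7 photons/sec) got 10 mg/kg SQ in 20% w/v Captisol. Population design: 2–3 samples per mouse up to 24 h, […]. Plasma assayed by LC-MS/MS. Fit with a two-compartment model with first-order absorption and linear elimination (apparent parameters); FOCE with interaction; log-normal inter-individual variability.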

cleaved caspase-3 = type: in vivo, mice bearing G3MB; details: 20 mg/kg IV single dose, at 24 hours post-dose; not statistically significant
In short: (§1)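 G3MB-bearing mice (N=21), enrolled at ~1×10^7 photons/sec, were randomized to vehicle or one 20 mg/kg IV bolus. Brains were harvested pre-dose and at 1, 2, 6 and 24 h post-dose and fixed in paraformaldehyde. Immunohistochemistry was done for pCHK1 S345, γ-H2AX and cleaved caspase-3. Scanned slides were quantified as percent positive-staining cells.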

[2] = adult patients, recommended phase II dosage of 105 mg/m^2; ref Hong et al., 2016; cited from earlier work
[3] = Plasma protein binding by equilibrium dialysis; type: in vitro ADME, mouse
In short: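 Equilibrium dialysis. CD-1 mouse plasma (sodium heparin) was spiked at final 2–2000 ng/ml (eight levels), in triplicate, against blank Ringer's solution. Rotated at 37°C for 24 h, then both sides sampled. Fraction unbound = buffer-side concentration / plasma-side total concentration.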

pCHK1 S345 = test: Pharmacodynamic study, immunohistochemistry of G3MB tumor tissue: pCHK1 S345; type: in vivo, mice bearing G3MB
In short: as §1

[4] = Plasma pharmacokinetic study, 20 mg/kg IV, PK/PD model; type: in vivo, CD-1 nude mice bearing G3MB; details: plasma model re-estimated with 20 mg/kg IV data
In short: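 Nine female CD-1 nude mice with orthotopic G3MB (~1×10^7 photons/sec) got 20 mg/kg prexasertib mesylate IV in 20% w/v Captisol. Sparse sampling: 2–3 plasma samples per mouse to 24 h, LC-MS/MS.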

[5] = Cerebral microdialysis, tumor ECF, mice bearing G3MB; type: in vivo, CD-1 nude mice bearing G3MB
In short: (§2)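 Female CD-1 nude mice, non-tumor-bearing (N=7) or with cortical G3MB implants enrolled at ~1×10^7 photons/sec (N=8). Stereotactic cortical guide cannula; 1 mm probe (38 kDa MWCO) perfused with Ringer's at 0.5 µl/min, 1 h equilibration. Single 10 mg/kg SQ dose. Hourly dialysate to 24 h; plasma at 0.25, 6.5 and 24 h. LC-MS/MS. Unbound ECF = dialysate/probe recovery. Population PK model gave per-mouse AUCs and ECF rate constants.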

[6] = Cerebral microdialysis, brain ECF, non-tumor bearing; type: in vivo, CD-1 nude mice (non-tumor bearing); details: 10 mg/kg SQ
In short: as §2

γ-H2AX = test: Pharmacodynamic study, immunohistochemistry of G3MB tumor tissue: γ-H2AX; type: in vivo, mice bearing G3MB
In short: as §1

[7] = 10 mg/kg SQ, apparent parameter
[8] = PK/PD model, fixed based upon a sensitivity analysis
[9] = 10 mg/kg SQ, ECF model, G3MB mice

CL, plasma (central) clearance, estimate (RSE%) [1, 7]: 5.64 (4.3%) l/h/kg
Q, tissue (peripheral) clearance, estimate (RSE%) [1, 7]: 0.58 (13%) l/h/kg
Vc, plasma (central) volume, estimate (RSE%) [1, 7]: 1.81 (18%) l/kg
Vp, tissue (peripheral) volume, estimate (RSE%) [1, 7]: 3.42 (8.0%) l/kg
ka, absorption rate constant, estimate (RSE%) ([1]; 10 mg/kg SQ, plasma population model): 1.07 (12%) h^−1
half-life ([1]; female, CD-1 nude, mouse, plasma, subcutaneous, 10 mg/kg): 4.5 h
AUC ([1]; female, CD-1 nude, mouse, plasma, subcutaneous, 10 mg/kg, 0−∞ (mean ± SD), 10 mg/kg SQ): 1.82 ± 0.462 µg·h/mL
AUC ([1]; female, CD-1 nude, mouse, plasma, subcutaneous, 10 mg/kg, 0−∞, range, 10 mg/kg SQ): 1.46 to 2.88 µg·h/mL
Binding to the dialysis membrane of the Equilibrium Dialyzer plate [3]: negligibly bound
fraction unbound at 24 h ([3]; CD-1, mouse, plasma): 0.11
EC50 at 20 mg/kg (pCHK1 S345; Mus musculus, iv, read-out: pCHK1 S345 EC50, prexasertib ECF concentration for 50% stimulation of maximum function of kin, estimate (RSE%), PK/PD model, 20 mg/kg IV, tumor ECF, preliminary): 0.0102 mg/L
pCHK1 S345 EC50, prexasertib ECF concentration for 50% stimulation of maximum function of kin, estimate (RSE%) (pCHK1 S345; PK/PD model, 20 mg/kg IV, tumor ECF, preliminary, 20 mg/kg): 10.15 (26.5%) ng/ml
CL, plasma clearance, estimate (RSE%) [4]: 6.03 (8.0%) l/h/kg
Q, tissue (peripheral) clearance, estimate (RSE%) [4]: 0.807 (10%) l/h/kg
Vc, plasma volume, estimate (RSE%) [4]: 2.67 (13%) l/kg
Vp, tissue (peripheral) volume, estimate (RSE%) [4]: 3.79 (6.0%) l/kg
ka, absorption rate constant, estimate (RSE%) [4]: 1.16 (10%) h^−1
kb45, peripheral rate constant, estimate (RSE%) [5, 9]: 0.39 (24%) h^−1
kb54, peripheral rate constant, estimate (RSE%) [5, 9]: 0.05 (41%) h^−1
Time of maximum tumor ECF concentrations post-dose ([5]; 10 mg/kg SQ, mice bearing G3MB): 1 h
Unbound AUCECF (mean ± SD) ([5]; 10 mg/kg SQ, tumor ECF, tumor-bearing mice, at 24 hours post-dose): 0.0473 ± 0.017 µg·h/mL
Kp uu ([5]; CD-1 nude, mouse, tumor ECF (microdialysate) / unbound plasma, subcutaneous, 10 mg/kg): 0.17 ± 0.08
θNTB on CLef, proportional shift for NTB mice, estimate (RSE%) ([6]; ECF model): 2.20 (38%)
θNTB on CLin, proportional shift for NTB mice, estimate (RSE%) ([6]; ECF model): 0.93 (45%)
θNTB on kb45, proportional shift for NTB mice, estimate (RSE%) ([6]; ECF model): 5.90 (77%)
θNTB on kb54, proportional shift for NTB mice, estimate (RSE%) ([6]; ECF model): 17.9 (32%)
Time of maximum brain ECF concentrations post-dose ([6]; NTB mice): 1 h
AUCplasma of unbound prexasertib (mean ± SD) ([6]; NTB mice, at 24 hours post-dose, from total exposure and FU): 0.271 ± 0.023 µg·h/mL
Unbound AUCECF (mean ± SD) ([6]; brain ECF, NTB mice, at 24 hours post-dose): 0.0248 ± 0.0118 µg·h/mL and 0.0248 µg·h/mL
SMILES: COc1cccc(OCCCN)c1-c1cc(Nc2cnc(C#N)cn2)n[nH]1 [prexasertib, 5-(5-[2-(3-Aminopropoxy)-6-methoxyphenyl]-1H-pyrazol-3-yl}amino)pyrazine-2-carbonitrile methanesulfonate hydrate]
Increase of cleaved caspase-3 (cleaved caspase-3): 1.4 fold
Plasma exposure AUCplasma, 0−∞ (mean ±SD) [2]: 2.41 ± 1.229 µg·h/mL
Time of peak induction of pCHK1 S345 after the dose (pCHK1 S345; 20 mg/kg IV single dose): 2 hours
Time pCHK1 S345 stayed above baseline after the dose (pCHK1 S345; 20 mg/kg IV single dose): at least 6 hours
Peak in pCHK1 S345 nuclear staining (pCHK1 S345; 20 mg/kg IV single dose, at 2 hours): 2.2 fold
pCHK1 S345 Emax, maximum extent of stimulation (pCHK1 S345; [8]): 2.0 (-)
Time of peak induction of γ-H2AX after the dose (γ-H2AX; 20 mg/kg IV single dose): 2 h
Time γ-H2AX was elevated above baseline (γ-H2AX; 20 mg/kg IV single dose): at least 6 hours
pH2Ax Emax, maximum extent of stimulation (γ-H2AX; [8]): 5.0 (-)
